Assay results of several laboratories.
Cell line: HepG2
Effect on: cell growth or viability

CCOC(=O)c1ccc(NC(=O)C2=C3C(=Nc4ccccc43)NC2=O)cc1 — viability (MTT; 1.56 µM; 24 h): 100%
COc1ccc(NC(=O)c2c(Nc3ccccc3)sc(C#N)c2NC(=O)CNc2ccccc2Cl)cc1 — viability (SRB; 0.1 µM; 48 h): 95.7%
O=[N+]([O-])c1ccc(-c2nc3ccccc3[nH]2)cc1 — IC50 (MTT; 48 h): 21 µM
COc1ccc(NC(=O)c2c(Nc3ccccc3)sc(C(=O)NN=Cc3ccc(OC)c(O)c3)c2NC(C)=O)cc1 — viability (SRB; 100 µM; 48 h): 22.4%
C=CCn1c(-c2ccc([N+](=O)[O-])cc2)nc2ccccc21 — IC50 (MTT): 36.8 µM
CCOC(=O)c1ccc(-n2c(C)cc(/C=C/c3ccc(OCC)cc3)c(C#N)c2=O)cc1 — viability (MTT; 6.25 µM; 24 h): 100%
CC(=O)Nc1cccc(-n2c(=O)n(C3CC3)c(=O)c3c(Nc4ccc(I)cc4F)n(C)c(=O)c(C)c32)c1 — viability (resazurin; 6.25 nM; 72 h): 68%
Cc1ccc2nc(-c3ccc(Cl)cc3)[nH]c2c1 — IC50 (MTT; 48 h): 28.9 µM
CCOC(=O)c1ccc(N2C(N)=C(C#N)C3(C(=O)Nc4ccccc43)C(C#N)=C2O)cc1 (stereo not drawn) — viability (MTT; 100 µM; 24 h): 10.7%
COc1ccc(-c2nc3ccccc3[nH]2)cc1OC — IC50 (MTT; 48 h): 44.1 µM
CCOC(=O)c1ccc(-n2c(-c3ccc(C)cc3)cc(-c3ccc(O)cc3)c(C#N)c2=O)cc1 — viability (MTT; 6.25 µM; 24 h): 67.9%
COc1ccc(NCC(=O)Nc2c(C#N)sc(Nc3ccccc3)c2C(=O)Nc2ccc(OC)cc2)cc1 — viability (SRB; 1 nM; 48 h): 97.2%
Cc1ccc2nc(-c3cccnc3)[nH]c2c1 — IC50 (MTT; 48 h): 68.4 µM
CCOC(=O)c1ccc(-n2c(N)c(C#N)c(CC#N)c(C#N)c2=O)cc1 — viability (MTT; 50 µM; 24 h): 35.1%
COc1ccc(NC(=O)c2c(Nc3ccccc3)sc(C#N)c2NC(=O)CNc2ccc(Cl)cc2)cc1 — viability (SRB; 10 µM; 48 h): 33.2%
